Experimental data published in ChEMBL document CHEMBL4834436, “Discovery of the S1P2 Antagonist GLPG2938 (1-[2-Ethoxy-6-(trifluoromethyl)-4-pyridyl]-3-[[5-methyl-6-[1-methyl-3-(trifluoromethyl)pyrazol-4-yl]pyridazin-3-yl]methyl]urea), a Preclinical Candidate for the Treatment of Idiopathic Pulmonary Fibrosis” (J Med Chem, 2021).
≈ marks a conversion by molar mass, not a printed value. Calls of active or inactive are those of the source. The calls are words filed in the database; no cut-off is given here.

Key:
Mus musculus [1] = experiment: Antifibrotic activity against intranasal bleomycin-induced C57BL/6 mouse lung fibrosis model assessed as reduction in Ashcroft score at 50 mg/kg, po twice daily for 14 days; type: functional, organism-based; details: time 14.0 day
Outline: (§1)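 Male C57BL/6 mice (7–8 weeks on arrival, one week acclimation) given bleomycin intranasally; prophylactic oral dosing twice daily for 14 days. Lungs scored histologically by Matsuse-modified Ashcroft score; 14–15 mice per group; Mann–Whitney vs bleomycin/vehicle.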

[2] = molecular target: T1, Sphingosine 1-phosphate receptor 2 (Homo sapiens, UniProt O95136); experiment: Antagonist activity at human S1P2 receptor expressed in CHO cells assessed as EC80 S1P-induced calcium flux measured for 3 mins by fluorescence assay; type: functional, cell-based
T1 sequence (O95136 whole entry): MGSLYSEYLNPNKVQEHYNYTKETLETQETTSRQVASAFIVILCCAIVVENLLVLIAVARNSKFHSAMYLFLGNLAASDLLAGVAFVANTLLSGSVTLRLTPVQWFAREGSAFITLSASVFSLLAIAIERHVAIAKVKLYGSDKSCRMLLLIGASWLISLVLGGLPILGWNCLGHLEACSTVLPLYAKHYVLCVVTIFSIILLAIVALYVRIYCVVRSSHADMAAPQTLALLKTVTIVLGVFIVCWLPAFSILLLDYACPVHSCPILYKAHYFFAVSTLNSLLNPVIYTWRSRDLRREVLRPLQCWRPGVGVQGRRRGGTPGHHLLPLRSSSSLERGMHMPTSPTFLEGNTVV
Outline: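 Same dye-loaded, starved human S1P2-CHO cells; after agonist readout, 15 min at 37 °C, then stimulated with S1P at EC80, fluorescence read 3 min. Max/baseline ratio normalized to vehicle and S1P EC80. 10-point 1/3 dilutions from 20 μM final; IC50 derived; geometric mean of ≥2 runs.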

[3] = molecular target: T1, Sphingosine 1-phosphate receptor 2; experiment: Antagonist activity at recombinant human S1P2 receptor expressed in CHO cells assessed as EC80 S1P-induced activation incubated for 4 hrs in presence of [35S]GTPgammaS by Topcount reader; type: functional, cell-based
Outline: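 Membranes from stable lines overexpressing recombinant human S1P2, preincubated with PVT-WGA SPA beads, mixed with compound serial dilutions, [35S]GTPγS and S1P at EC80. Incubated 4 h at room temperature, centrifuged, scintillation counted. Antagonist mode; IC50 as geometric mean of ≥2 runs.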

[4] = molecular target: T1, Sphingosine 1-phosphate receptor 2; experiment: Antagonist activity at recombinant human S1P2 receptor in HFL1 cells assessed as inhibition of EC80 S1P-induced IL8 release incubated for 16 to 24 hrs in absence of HSA by ELISA; type: functional, cell-based
Outline: (§2)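 HFL-1 lung fibroblasts seeded in 96- or 384-well plates, then medium replaced by starvation medium with 1% heat-inactivated FBS, ±1.95% HSA (2% HSA condition), 16–24 h. 10-point 1/3 dilutions, 30 μM top final, 1 h, then S1P at EC80 (without HSA: 1 μM 96-well or 0.5 μM 384-well; with HSA: 5 or 2 μM).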

[5] = Intrinsic clearance unbound in mouse liver microsomes at 1 uM […] by LC-MS/MS analysis; type: ADME, Microsome
[6] = molecular target: T1, Sphingosine 1-phosphate receptor 2; experiment: Antagonist activity at recombinant human S1P2 receptor in HFL1 cells assessed as inhibition of EC80 S1P-induced IL8 release incubated for 16 to 24 hrs in presence of 2% HSA by ELISA; type: functional, cell-based; outline: as §2
[7] = Intrinsic clearance unbound in human liver microsomes at 1 uM […] by LC-MS/MS analysis; type: ADME, Microsome
[8] = Half life in CD1 mouse at 1 mg/kg, iv measured up to 24 hrs by LC-MS/MS analysis; type: ADME, organism-based; details: in vivo
Outline: (§3)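 Male CD1 mice, composite design, n = 6 per route; iv 1 mg/kg in PEG200/water 60/40, oral gavage 5 mg/kg in Tween 80/MC 0.5% or PEG400/MC 0.5% after ≥12 h fast. Li-heparin blood sampled to 24 h, plasma by LC-MS/MS; noncompartmental analysis. Plasma protein binding: 5 μM compound, 4 h incubation.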

[9] = Half life in Sprague-Dawley rat at 1 mg/kg, iv measured up to 24 hrs by LC-MS/MS analysis; type: ADME, organism-based; details: in vivo
Outline: (§4)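 Male Sprague-Dawley rats (6–8 weeks), n = 3 per route; iv bolus 1 mg/kg in PEG200/water 60/40; gavage 5 or 10 mg/kg in PEG400/MC 0.5% after ≥12 h fast. Li-heparin plasma sampled to 24 h, LC-MS/MS, noncompartmental analysis. Plasma protein binding: 5 μM compound, 4 h incubation.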

[10] = Half life in beagle dog at 1 mg/kg, iv measured up to 24 hrs by LC-MS/MS analysis; type: ADME, organism-based, Canis lupus familiaris; details: in vivo
Outline: (§5)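 Non-naive male Beagle dogs (n = 3) given 1 mg/kg iv as 10 min infusion; after 3-day washout, oral gavage 5 or 1 mg/kg in PEG400/MC 0.5% or MC 0.5% after ≥12 h fast. Jugular or cephalic blood into lithium heparin to 24 h; plasma analysed. Plasma protein binding: 5 μM compound, 4 h incubation.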

[11] = Clearance in CD1 mouse at 1 mg/kg, iv measured up to 24 hrs by LC-MS/MS analysis; type: ADME, organism-based; details: in vivo; outline: as §3
[12] = Clearance in Sprague-Dawley rat at 1 mg/kg, iv measured up to 24 hrs by LC-MS/MS analysis; type: ADME, organism-based; details: in vivo; outline: as §4
[13] = Clearance in beagle dog at 1 mg/kg, iv measured up to 24 hrs by LC-MS/MS analysis; type: ADME, organism-based, Canis lupus familiaris; details: in vivo; outline: as §5
[14] = Volume of distribution at steady state in CD1 mouse at 1 mg/kg, iv measured up to 24 hrs by LC-MS/MS analysis; type: ADME, organism-based; details: in vivo, read-out: Vdss; outline: as §3
[15] = Volume of distribution at steady state in Sprague-Dawley rat at 1 mg/kg, iv measured up to 24 hrs by LC-MS/MS analysis; type: ADME, organism-based; details: in vivo, read-out: Vdss; outline: as §4
[16] = Volume of distribution at steady state in beagle dog at 1 mg/kg, iv measured up to 24 hrs by LC-MS/MS analysis; type: ADME, organism-based, Canis lupus familiaris; details: in vivo, read-out: Vdss; outline: as §5
[17] = Oral bioavailability in CD1 mouse at 5 mg/kg measured up to 24 hrs by LC-MS/MS analysis; type: ADME, organism-based; details: in vivo; outline: as §3
[18] = Oral bioavailability in Sprague-Dawley rat at 10 mg/kg measured up to 24 hrs by LC-MS/MS analysis; type: ADME, organism-based; details: in vivo; outline: as §4
[19] = Oral bioavailability in beagle dog at 1 mg/kg measured up to 24 hrs by LC-MS/MS analysis; type: ADME, organism-based, Canis lupus familiaris; details: in vivo; outline: as §5
[20] = Plasma protein binding CD1 mouse plasma at 5 uM incubated for 4 hrs; type: ADME, cell-free; details: read-out: PPB (converted); outline: as §3
[21] = Plasma protein binding Sprague-Dawley rat plasma at 5 uM incubated for 4 hrs; type: ADME, cell-free; details: read-out: PPB (converted); outline: as §4
[22] = Plasma protein binding beagle dog plasma at 5 uM incubated for 4 hrs; type: ADME, cell-free, Canis lupus familiaris; details: read-out: PPB (converted); outline: as §5
[23] = Thermodynamic solubility in FaSSGF at pH 1.6; type: physicochemical; details: read-out: Therm_solubility
[24] = Thermodynamic solubility in FaSSIF; type: physicochemical; details: read-out: Therm_solubility
Mus musculus [25] = experiment: Antifibrotic activity against intranasal bleomycin-induced C57BL/6 mouse lung fibrosis model assessed as reduction in Ashcroft score at 3 to 30 mg/kg, po twice daily for 14 days; type: functional, organism-based; details: dose 3-30 mg/kg, time 14.0 day; outline: as §1
[26] = molecular target: T1, Sphingosine 1-phosphate receptor 2; experiment: Antagonist activity at recombinant human S1P2 receptor in HFL1 cells assessed as inhibition of EC80 S1P-induced IL8 release measured as unbound concentration incubated for 16 to 24 hrs in presence of 2% HSA by ELISA; type: functional, cell-based; details: filed as antagonist, time 16-24 hrs
Outline: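 IL8 IC50 from the 2% HSA condition converted to free IC50 = IC50 × fu,medium, where fu,medium is estimated from human plasma protein binding fraction unbound and the serum percentage used in the assay.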

[27] = Oral bioavailability in Sprague-Dawley rat at 5 mg/kg measured up to 24 hrs by LC-MS/MS analysis; type: ADME, organism-based; details: in vivo; outline: as §4
Fibroblast = experiment: Prevention of S1P-induced human pulmonary fibroblasts contraction in collagen gel lattice mixture pretreated with TGFbeta for 72 hrs followed by treated at 0.5 to 5 uM compound incubated for 2 hrs then treated with S1P for 1 hr; type: functional, cell-based; details: dose 0.5-5 µM, time 96.0 hrs, in the assay text read “96 hrs” for “72 hrs”
Outline: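 Normal human lung fibroblasts pretreated 4 days with 1 ng/mL TGF-β, embedded in neutralized collagen I gels (200,000 cells/gel), kept 72 h in serum-free FGM with TGF-β for stress build-up. Compound added for 2 h, then 1 μM S1P; gels released and incubated 1 h at 37 °C; gel area imaged. Mean with 95% CI.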

Mus musculus [28] = experiment: Antifibrotic activity against intranasal bleomycin-induced C57BL/6 mouse lung fibrosis model assessed as reduction in Ashcroft score at 1 to 10 mg/kg, po twice daily for 14 days; type: functional, organism-based; details: dose 1-10 mg/kg, time 14.0 day; outline: as §1
[29] = molecular target: Voltage-gated inwardly rectifying potassium channel KCNH2 (Homo sapiens, UniProt Q12809); experiment: Inhibition of human ERG
Sequence of Voltage-gated inwardly rectifying potassium channel KCNH2 (Q12809 whole entry): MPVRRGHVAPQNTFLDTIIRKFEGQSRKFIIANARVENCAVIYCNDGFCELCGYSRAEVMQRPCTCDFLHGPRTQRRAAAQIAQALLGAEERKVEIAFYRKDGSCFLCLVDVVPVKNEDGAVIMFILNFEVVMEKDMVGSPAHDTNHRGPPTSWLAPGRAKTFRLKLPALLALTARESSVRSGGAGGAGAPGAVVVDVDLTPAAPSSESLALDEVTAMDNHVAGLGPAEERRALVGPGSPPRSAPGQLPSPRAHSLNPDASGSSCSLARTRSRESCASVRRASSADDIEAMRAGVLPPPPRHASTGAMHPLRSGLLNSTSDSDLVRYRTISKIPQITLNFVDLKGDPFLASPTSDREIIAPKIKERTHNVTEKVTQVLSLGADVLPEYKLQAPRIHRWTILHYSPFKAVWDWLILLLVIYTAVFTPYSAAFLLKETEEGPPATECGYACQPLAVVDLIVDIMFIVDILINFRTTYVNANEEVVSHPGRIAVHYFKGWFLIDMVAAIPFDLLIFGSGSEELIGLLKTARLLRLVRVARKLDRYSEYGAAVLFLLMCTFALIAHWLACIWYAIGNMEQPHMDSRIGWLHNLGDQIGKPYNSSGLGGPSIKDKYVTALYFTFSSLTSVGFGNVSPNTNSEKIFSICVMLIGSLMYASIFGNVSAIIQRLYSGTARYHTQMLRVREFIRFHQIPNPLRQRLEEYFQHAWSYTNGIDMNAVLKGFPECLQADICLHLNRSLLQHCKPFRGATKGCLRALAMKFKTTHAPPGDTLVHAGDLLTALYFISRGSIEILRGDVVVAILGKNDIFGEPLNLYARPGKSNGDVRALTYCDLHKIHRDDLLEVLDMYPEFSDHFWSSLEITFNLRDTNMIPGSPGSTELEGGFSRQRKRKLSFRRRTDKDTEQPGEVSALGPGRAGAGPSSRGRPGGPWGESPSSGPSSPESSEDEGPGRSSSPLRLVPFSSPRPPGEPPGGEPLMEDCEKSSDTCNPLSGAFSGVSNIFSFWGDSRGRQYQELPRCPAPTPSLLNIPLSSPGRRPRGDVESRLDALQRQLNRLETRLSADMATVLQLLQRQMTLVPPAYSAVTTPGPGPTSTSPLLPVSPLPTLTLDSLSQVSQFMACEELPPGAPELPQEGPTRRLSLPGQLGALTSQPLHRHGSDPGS

CYP2C19 = CYP2C19 (Homo sapiens, UniProt P33261); experiment: Inhibition of recombinant CYP2C19 (unknown origin) at 10 uM; type: ADME
Sequence of CYP2C19 (P33261 whole entry): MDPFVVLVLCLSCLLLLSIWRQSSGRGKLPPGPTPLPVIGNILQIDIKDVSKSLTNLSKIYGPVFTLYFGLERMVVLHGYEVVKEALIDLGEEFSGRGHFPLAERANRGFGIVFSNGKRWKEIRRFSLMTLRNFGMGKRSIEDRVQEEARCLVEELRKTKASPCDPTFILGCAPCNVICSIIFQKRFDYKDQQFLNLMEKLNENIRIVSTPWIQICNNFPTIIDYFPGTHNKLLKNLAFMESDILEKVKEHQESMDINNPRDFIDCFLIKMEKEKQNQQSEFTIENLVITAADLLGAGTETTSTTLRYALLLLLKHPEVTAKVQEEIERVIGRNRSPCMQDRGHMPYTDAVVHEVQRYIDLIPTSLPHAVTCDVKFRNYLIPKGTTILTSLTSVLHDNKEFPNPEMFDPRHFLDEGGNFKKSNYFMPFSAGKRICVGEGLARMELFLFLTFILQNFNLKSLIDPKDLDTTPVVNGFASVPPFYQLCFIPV

CYP2C9 = CYP2C9 (Homo sapiens, UniProt P11712); experiment: Inhibition of recombinant CYP2C9 (unknown origin) at 10 uM; type: ADME
Sequence of CYP2C9 (P11712 whole entry): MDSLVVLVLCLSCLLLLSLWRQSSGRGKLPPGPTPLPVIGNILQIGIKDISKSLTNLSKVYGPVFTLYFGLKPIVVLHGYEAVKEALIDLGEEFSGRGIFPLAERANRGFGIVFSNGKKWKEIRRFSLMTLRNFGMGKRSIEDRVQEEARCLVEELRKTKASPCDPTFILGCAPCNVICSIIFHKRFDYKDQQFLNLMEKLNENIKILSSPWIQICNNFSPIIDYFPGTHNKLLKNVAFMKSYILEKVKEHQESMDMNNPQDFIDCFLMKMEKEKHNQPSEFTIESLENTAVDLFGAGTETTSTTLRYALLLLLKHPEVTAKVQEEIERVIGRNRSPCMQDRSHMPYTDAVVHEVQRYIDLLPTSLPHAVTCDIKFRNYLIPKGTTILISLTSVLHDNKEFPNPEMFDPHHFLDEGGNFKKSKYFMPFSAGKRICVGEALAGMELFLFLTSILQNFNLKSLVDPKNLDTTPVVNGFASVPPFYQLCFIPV

CYP3A4 = CYP3A4 (Homo sapiens, UniProt P08684); experiment: Inhibition of recombinant CYP3A4 (unknown origin) at 10 uM; type: ADME
Sequence of CYP3A4 (P08684 whole entry): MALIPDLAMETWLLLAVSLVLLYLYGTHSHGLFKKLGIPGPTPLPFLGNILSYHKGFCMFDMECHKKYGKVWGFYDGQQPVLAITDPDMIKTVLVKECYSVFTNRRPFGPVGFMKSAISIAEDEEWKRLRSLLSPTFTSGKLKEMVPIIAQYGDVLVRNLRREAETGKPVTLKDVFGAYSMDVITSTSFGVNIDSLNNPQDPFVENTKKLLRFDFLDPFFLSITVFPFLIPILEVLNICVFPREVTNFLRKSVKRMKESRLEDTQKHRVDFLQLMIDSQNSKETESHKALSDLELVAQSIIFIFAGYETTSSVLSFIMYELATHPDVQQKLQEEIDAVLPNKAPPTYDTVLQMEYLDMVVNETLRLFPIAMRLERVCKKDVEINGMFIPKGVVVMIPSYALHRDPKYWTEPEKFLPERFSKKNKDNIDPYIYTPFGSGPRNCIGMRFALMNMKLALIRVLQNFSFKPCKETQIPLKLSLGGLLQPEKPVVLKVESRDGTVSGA

[30] = Oral bioavailability in beagle dog at 5 mg/kg measured up to 24 hrs by LC-MS/MS analysis; type: ADME, organism-based, Canis lupus familiaris; details: in vivo; outline: as §5

| IC50 [2] [nM] | IC50 [3] [nM] | IC50 [4] [nM] | CL free [5] [mL/min/kg] | IC50 [6] [nM] | CL free [7] [mL/min/kg] | half-life [8] [h] | half-life [9] [h] | half-life [10] [h] | clearance [11] [mL/min/kg] | clearance [12] [mL/min/kg] | clearance [13] [mL/min/kg] | Vd [14] [L/kg] | Vd [15] [L/kg] | Vd [16] [L/kg] | bioavailability [17] [%] | fraction unbound at 4 h, 5 µM [20] | fraction unbound at 4 h, 5 µM [21] | fraction unbound at 4 h, 5 µM [22] | solubility thermodynamic [23] [µg/mL] | SMILES | further results |
| --- | --- | --- | --- | --- | --- | --- | --- | --- | --- | --- | --- | --- | --- | --- | --- | --- | --- | --- | --- | --- | --- |
|  |  |  |  |  |  |  |  |  |  |  |  |  |  |  |  |  |  |  |  | Cc1ccc(=O)n(-c2ccccc2)c1 | Activity (Mus musculus [1]): Active |
| 4500 | 16000 | 16 | 283 | 49 | 36.7 | 0.45 | 1 | 1.6 | 12.2 | 6.17 | 11 | 0.47 | 0.54 | 1.5 | 29 | 0.014 | 0.004 | 0.022 | 505 (≈ 1090 µM) | CCOc1nc(C)cc(NC(=O)NCc2cc(C)c(-c3cn(C)nc3C(F)(F)F)nn2)c1C | bioavailability [18]: 84%; bioavailability [19]: 39%; solubility thermodynamic [24]: 15 µg/mL (≈ 32.4 µM); Activity (Mus musculus [25]): Active; fIC50 [26]: 1.3 nM |
| 8800 | 29000 | 29 | 140 | 87 | < 38.3 | 2.3 | 2.7 | 7.6 | 4 | 1.52 | 1.67 | 0.81 | 0.35 | 1.1 | 64 | 0.001 | < 0.001 | 0.003 | 2.7 (≈ 5.36 µM) | CCOc1cc(NC(=O)NCc2cc(C)c(-c3cn(C)nc3C(F)(F)F)nn2)cc(C(F)(F)F)n1 | bioavailability [27]: 29%; solubility thermodynamic [24]: 23 µg/mL (≈ 45.7 µM); Activity (Fibroblast): Active; Activity (Mus musculus [28]): Active; inhibition (INH) [29]: Not Active; fIC50 [26]: 0.6 nM |
| 11 | 22000 | 22 | 450 |  | 150 |  |  |  |  |  |  |  |  |  |  |  |  |  |  | CCOc1cc(NC(=O)NCc2cc(C)c(-c3cn(C)nc3C(F)(F)F)cn2)cc(Cl)n1 | inhibition at 10 µM (CYP2C19): 100%; inhibition at 10 µM (CYP2C9): 83%; inhibition at 10 µM (CYP3A4): 83% |
| 7700 | 20000 | 20 | < 383 | 45 | < 43.3 | 0.55 | 1.1 | 3.1 | 10.3 | 4.17 | 7.83 | 0.49 | 0.38 | 2.1 | 20 | 0.002 | 0.001 | 0.016 | 5 (≈ 10.6 µM) | CCOc1cc(NC(=O)NCc2cc(C)c(-c3cn(C)nc3C(F)(F)F)nn2)cc(Cl)n1 | bioavailability [27]: 10%; bioavailability [30]: 30%; solubility thermodynamic [24]: 36 µg/mL (≈ 76.6 µM); inhibition at 10 µM (CYP2C19): 61%; inhibition at 10 µM (CYP2C9): 58%; inhibition at 10 µM (CYP3A4): 23%; fIC50 [26]: 1 nM |
